Entries after “also recorded” stand apart in the source; their conditions may differ. Each block holds one molecule with its values, some of them ahead of it.
Tests used:
[1] = test system: TDO; assay: TDO mRNA expression in A172 cells; format: cell-based, human; details: for TDO expression: mRNA and Western blot (Supplemental Figure 2)
[2] = test system: A172 (TDO); assay: Cell-based Kyn production assay in A172 cells; parameters: species or system human; details: A172 cells expressing TDO
In short: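 TDO-dependent Kyn production: A172 cells were seeded and grown 24 h, exposed to test compound for 1 h, then given L-Trp (final 524 μM) without cytokine and cultured 24 h. Kyn was detected by Ehrlich reaction, adding aqueous 7% CCl₃COOH mixed 2:5 with 2% p-dimethylaminobenzaldehyde in acetic acid, and absorbance read at 460 nm. Triplicate samples; 3 independent experiments.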

[3] = molecular target: T1, rhTDO (Homo sapiens, UniProt P48775); assay: Kinetics analysis; format: biochemical; details: Lineweaver-Burk plot; 680C91 0.5 and 1 μM, PVZB3001 1 and 2 μM
In short: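 Mode of inhibition was taken from Lineweaver–Burk plots of the recombinant human enzyme, plotting inverse initial rate against inverse L-Trp concentration with or without test compound. DMSO served as control.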

[4] = test system: A172 cells expressing IDO1 and TDO; assay: Kyn production in A172 cells expressing IDO1 and TDO by IFN-γ stimulation; format: cell-based, human; details: IFN-γ 10 ng/mL; 524 μM L-Trp, 24 hours
In short: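 A172 cells, grown 24 h after seeding, were given test compound 1 h before co-addition of L-Trp (final 524 μM) and IFN-γ (final 10 ng/mL) to express IDO1 and TDO. After 24 h, Kyn was quantified by Ehrlich reaction (CCl₃COOH plus p-dimethylaminobenzaldehyde in acetic acid) at 460 nm. IFN-γ-stimulated, DMSO-treated cells served as control. Triplicates; 3 independent experiments.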

[5] = molecular target: rhIDO1 (Homo sapiens, UniProt P14902); assay: Enzyme assay; format: biochemical; details: read-out: IC50 value on rhIDO1; cell-free; 200 μM L-Trp
[6] = test system: ERK1/2; assay: Western blot of ERK1/2 phosphorylation in A172 cells; format: cell-based, human
In short: (§1)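 Cells were lysed in RIPA buffer with protease inhibitors. Lysate (20–30 μg protein/lane) was separated by polyacrylamide gel electrophoresis and transferred to PVDF. Membranes were blocked with 5% skim milk or a signal-enhancing blocking reagent, then probed with primary antibody overnight at 4°C and secondary antibody 1 h at room temperature. Bands were visualised by ECL imaging.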

[7] = test system: TDO; assay: Western blot of TDO protein in A172 cells; format: cell-based, human; details: at 1000 nM
In short: as §1

[8] = test system: A172 cells; assay: Cell viability assay; format: cell-based, human
In short: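 A172 cells were seeded and grown 24 h, then given test compound for 1 h before L-Trp (final 524 μM), with no IFN-γ. After 24 h of culture, WST-8 was added for 40–60 min at 37°C and absorbance read at 450 nm. Triplicate samples; 3 independent experiments.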

[9] = molecular target: T1, rhTDO; assay: Enzyme assay; format: biochemical
[10] = test system: CT26-Ido1 tumors; assay: Antitumor activity in mice bearing CT26-Ido1 tumors; format: in vivo, mouse; details: oral, 50.0 mg/kg
In short: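 Female BALB/c mice (6 weeks) received 1 × 10⁵ CT26-Ido1 cells s.c. in the right and left dorsal regions. On day 6 they were randomised (n = 8) to vehicle or 12.5, 25 or 50 mg/kg p.o. once daily. Caliper diameters were taken every 2 days to day 14, with V = (W² × L)/2. Tumours were weighed on day 14 and %IR was taken from mean tumour weights versus vehicle. Body weight every 2 days was expressed relative to day 1. Tumour Kyn and Trp were measured by ELISA after dissociation in PBS.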

[11] = test system: NK-92MI cells; assay: Granzyme B production assay in NK-92MI; format: cell-based, human; details: NK-92MI treated with Kyn 72 h, then 5.5 h fresh medium; ELISA
In short: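 NK-92MI cells were pre-cultured for 72 h with Kyn, then moved to fresh medium without Kyn for 5.5 h. Culture supernatant was collected and granzyme B quantified with a human granzyme B ELISA following the kit protocol.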

[12] = test system: NK-92MI cells; assay: NK-92MI viability after addition of Kyn; format: cell-based, human; details: 72 h after addition of Kyn

T1 sequence (P48775 whole entry): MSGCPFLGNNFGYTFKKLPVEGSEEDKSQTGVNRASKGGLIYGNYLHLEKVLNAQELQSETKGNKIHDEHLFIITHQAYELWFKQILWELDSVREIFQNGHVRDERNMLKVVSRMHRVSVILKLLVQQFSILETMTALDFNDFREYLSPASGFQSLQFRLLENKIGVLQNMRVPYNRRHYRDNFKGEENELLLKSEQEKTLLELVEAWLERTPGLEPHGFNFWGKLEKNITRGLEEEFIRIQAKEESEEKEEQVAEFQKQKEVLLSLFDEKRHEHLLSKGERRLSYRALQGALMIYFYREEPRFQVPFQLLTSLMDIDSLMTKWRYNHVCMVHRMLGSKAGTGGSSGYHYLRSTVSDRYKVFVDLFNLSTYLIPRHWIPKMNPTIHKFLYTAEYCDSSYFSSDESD
Sequence of rhIDO1 (P14902 whole entry): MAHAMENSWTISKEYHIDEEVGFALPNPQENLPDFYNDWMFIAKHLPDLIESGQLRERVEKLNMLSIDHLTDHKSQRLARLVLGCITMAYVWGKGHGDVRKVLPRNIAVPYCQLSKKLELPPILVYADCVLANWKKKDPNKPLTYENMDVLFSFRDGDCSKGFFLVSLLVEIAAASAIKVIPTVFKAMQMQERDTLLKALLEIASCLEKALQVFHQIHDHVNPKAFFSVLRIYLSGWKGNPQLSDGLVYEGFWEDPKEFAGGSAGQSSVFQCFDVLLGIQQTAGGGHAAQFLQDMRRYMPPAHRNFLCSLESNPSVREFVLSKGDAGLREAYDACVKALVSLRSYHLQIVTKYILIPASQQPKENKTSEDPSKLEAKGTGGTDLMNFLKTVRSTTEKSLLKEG

Structure (SMILES): Cn1c(=O)c(F)c(Nc2ccc(I)cc2F)c2c(=O)n(C[C@@H](O)CO)cnc21 [TAK-733]
TDO expression [1]: reduction of TDO expression | Kyn production in A172 cells (in words) [2]: attenuated Kyn production

Inhibition pattern against TDO [3]: competitive inhibition | IC50 [5]: > 10 µM
Structure (SMILES): Fc1ccc2c(/C=C/c3cccnc3)c[nH]c2c1 [680C91]
Kyn production in A172 cells expressing both IDO1 and TDO (in words) [4]: decreased Kyn production; also recorded: Partial inhibition of Kyn production | Kyn production in A172 cells (in words) [2]: reduced

Inhibitory activity against rhTDO (in words) ([9]; cell-free assay): did not inhibit
Structure (SMILES): CC(=O)Nc1cccc(-n2c(=O)n(C3CC3)c(=O)c3c(Nc4ccc(I)cc4F)n(C)c(=O)c(C)c32)c1 [trametinib]
ERK1/2 phosphorylation [6]: inhibition of ERK1/2 phosphorylation | TDO protein expression [7]: downregulated | TDO mRNA expression ([1]; at 100 nM): downregulated | Kyn production in A172 cells (in words) [2]: decreased Kyn production in a dose-dependent manner | Cell viability of A172 cells (in words) [8]: without reducing cell viability

Enzymatic activity of TDO ([9]; at 1 μM or higher concentrations): inhibited the enzymatic activity of TDO
Structure (SMILES): NS(=O)(=O)NCCNc1nonc1C(=NO)Nc1ccc(F)c(Br)c1 [epacadostat]
Kyn production in A172 cells expressing both IDO1 and TDO (in words) [4]: decreased Kyn production; also recorded: inhibited Kyn production more effectively | Antitumor effect [10]: moderate effect without statistical significance

Structure (SMILES): Cc1cc(C(=O)NOCCO)c(Nc2ccc(I)cc2F)n(C)c1=O [AZD8330]
TDO expression [1]: reduction of TDO expression | Kyn production in A172 cells (in words) [2]: attenuated Kyn production

Structure (SMILES): Nc1ccccc1C(=O)CC(N)C(=O)O (stereo not shown) [Kyn, Kynurenine]
Granzyme B production [11]: reduced | Viability of NK-92MI cells [12]: reduced

From paper PMC9716449 (International Journal of Tryptophan Research : IJTR, 2022)
